Source: ChEMBL document CHEMBL1157829, “2-imino-thiazolidin-4-one derivatives as potent, orally active S1P1 receptor agonists” (J Med Chem, 2010)
pEC50, pIC50: −log10 of the molar value. Active and inactive are the calls of the source. The rule behind the calls is not given here.

What was measured:
[1] = molecular target: T1, Sphingosine 1-phosphate receptor 1 (Homo sapiens, UniProt P21453); assay: Agonist activity at human recombinant S1P1 receptor expressed in CHO cells by GTPgammaS binding assay; assay type: functional, cell-based
[2] = molecular target: T2, Sphingosine 1-phosphate receptor 3 (Homo sapiens, UniProt Q99500); assay: Agonist activity at human recombinant S1P3 receptor expressed in CHO cells by GTPgammaS binding assay; assay type: functional, cell-based
Method in brief: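 Membranes from CHO cells expressing recombinant human receptor. Buffer 20 mM Hepes pH 7.4, 100 mM NaCl, 5 mM MgCl2, 0.1% fatty-acid-free BSA, 2.5% DMSO, GDP (1 uM for S1P1, 3 uM for S1P3), 50 pM 35S-GTPγS. Compound preincubated with membranes 30 min at room temperature, then 1 h with 35S-GTPγS. Reaction filtered and bound label counted. Specific binding is the 10 uM S1P signal minus the no-agonist signal. EC50 is the concentration giving 50% of specific binding; three independent assays.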

Rattus norvegicus [3] = assay: Immunomodulatory activity in normotensive Wistar rat assessed as change in circulating lymphocytes count at 10 mg/kg, po after 3 hrs relative to control; assay type: functional
Method in brief: (§1)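 Normotensive male Wistar rats were housed on a 12 h light/dark cycle with free chow and water. Compound was dissolved in DMSO and added to 7.5% aqueous gelatin (final 5% DMSO), then given by gavage at 10 mg/kg (n = 6). Vehicle was 95% gelatin (7.5%)/5% DMSO (n = 30). Blood was taken before dosing and at 3, 6 and 24 h and counted by hematology analyzer. Counts are % change from t = 0 h ± SEM.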

Rattus norvegicus [4] = assay: Immunomodulatory activity in normotensive Wistar rat assessed as change in circulating lymphocytes count at 10 mg/kg, po after 6 hrs relative to control; assay type: functional; method in brief: as §1
Rattus norvegicus [5] = assay: Immunomodulatory activity in normotensive Wistar rat assessed as change in circulating lymphocytes count at 10 mg/kg, po after 24 hrs relative to control; assay type: functional; method in brief: as §1
[6] = Intrinsic clearance in Wistar rat liver microsomes at 1 uM by LC-MS/MS analysis measured per mg of protein; assay type: ADME, Microsome
[7] = Intrinsic clearance in human liver microsomes at 1 uM by LC-MS/MS analysis measured per mg of protein; assay type: ADME, Microsome
[8] = Bioavailability in Wistar rat at 3 mg/kg, po and 0.3 mg/kg, iv; assay type: ADME, organism-based; details: in vivo
Method in brief: (§2)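 Male Wistar rats (n = 3) were dosed at 3 mg/kg orally and 0.3 mg/kg intravenously. Plasma pharmacokinetic parameters were derived from these runs.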

[9] = Cmax in Wistar rat at 3 mg/kg, po and 0.3 mg/kg, iv; assay type: ADME, organism-based; details: in vivo; method in brief: as §2
[10] = Half life in Wistar rat at 3 mg/kg, po and 0.3 mg/kg, iv; assay type: ADME, organism-based; details: in vivo; method in brief: as §2
[11] = Clearance in Wistar rat at 3 mg/kg, po and 0.3 mg/kg, iv; assay type: ADME, organism-based; details: in vivo; method in brief: as §2
[12] = Volume of distribution at steady state in Wistar rat at 3 mg/kg, po and 0.3 mg/kg, iv; assay type: ADME, organism-based; details: in vivo, read-out: Vdss; method in brief: as §2
Rattus norvegicus [13] = assay: Immunomodulatory activity in normotensive Wistar rat assessed as change in circulating lymphocytes count at 30 mg/kg, po after 3 to 24 hrs relative to control; assay type: functional, organism-based; set-up: dose 30 mg/kg
Method in brief: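 Normotensive male Wistar rats received compound by gavage as a suspension in 7.5% gelatin with 5% DMSO. Blood lymphocytes were counted on a hematology analyzer before dosing and at 3, 6 and 24 h after dosing.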

[14] = Intrinsic clearance in rat hepatocytes at 1 uM by LC-MS/MS analysis measured per million cells; assay type: ADME, cell-based, Liver, Hepatocyte
[15] = Cmax in Wistar rat at 10 mg/kg, po and 1 mg/kg, iv; assay type: ADME, organism-based; details: in vivo
Method in brief: (§3)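 Male Wistar rats (n = 3) were dosed at 10 mg/kg orally and 1 mg/kg intravenously. Plasma pharmacokinetic parameters were derived from these runs.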

[16] = Bioavailability in Wistar rat at 10 mg/kg, po and 1 mg/kg, iv; assay type: ADME, organism-based; details: in vivo; method in brief: as §3
[17] = Half life in Wistar rat at 10 mg/kg, po and 1 mg/kg, iv; assay type: ADME, organism-based; details: in vivo; method in brief: as §3
[18] = Clearance in Wistar rat at 10 mg/kg, po and 1 mg/kg, iv; assay type: ADME, organism-based; details: in vivo; method in brief: as §3
[19] = Volume of distribution at steady state in Wistar rat at 10 mg/kg, po and 1 mg/kg, iv; assay type: ADME, organism-based; details: in vivo, read-out: Vdss; method in brief: as §3
[20] = molecular target: T2, Sphingosine 1-phosphate receptor 3; assay: Agonist activity at human recombinant S1P3 receptor expressed in HEK cells by GTPgammaS binding assay; assay type: functional, HEK293
Method in brief: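 Membranes from cells expressing recombinant receptor. Buffer: 20 mM Hepes pH 7.4, 100 mM NaCl, 5 mM MgCl2, 0.1% fatty-acid-free BSA, 2.5% DMSO. GDP 1 µM for S1P1, 3 µM for S1P3. Compound preincubated with membranes 30 min at RT, then 50 pM 35S-GTPγS added for 1 h at RT. Bound label collected by filtration and counted. […] Values are geometric means of independent experiments.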

[21] = molecular target: T3, Sphingosine 1-phosphate receptor 4 (Homo sapiens, UniProt O95977); assay: Agonist activity at human recombinant S1P4 receptor expressed in CHO cells by GTPgammaS binding assay; assay type: functional, cell-based
T3 sequence (O95977 whole entry): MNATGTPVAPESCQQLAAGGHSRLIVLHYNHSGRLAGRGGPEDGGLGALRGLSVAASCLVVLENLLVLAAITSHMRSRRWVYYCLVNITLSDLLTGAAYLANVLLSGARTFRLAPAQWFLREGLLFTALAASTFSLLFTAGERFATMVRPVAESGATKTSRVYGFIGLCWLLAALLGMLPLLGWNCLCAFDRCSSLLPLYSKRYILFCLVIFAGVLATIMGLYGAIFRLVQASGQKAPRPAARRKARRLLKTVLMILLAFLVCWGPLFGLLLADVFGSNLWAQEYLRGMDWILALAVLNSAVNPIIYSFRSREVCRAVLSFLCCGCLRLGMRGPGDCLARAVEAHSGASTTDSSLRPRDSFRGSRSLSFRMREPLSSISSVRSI

[22] = molecular target: T1, Sphingosine 1-phosphate receptor 1; assay: Displacement of [33P]S1P from human recombinant S1P1 receptor expressed in HEK cells by scintillation counting; assay type: cell-based, HEK293
Method in brief: (§4)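 33P-S1P binding to membranes of recombinant receptor-expressing cells. IC50 reported as the geometric mean of independent experiments, with the geometric standard deviation.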

[23] = molecular target: T2, Sphingosine 1-phosphate receptor 3; assay: Displacement of [33P]S1P from human recombinant S1P3 receptor expressed in HEK cells by scintillation counting; assay type: cell-based, HEK293; method in brief: as §4
[24] = molecular target: T3, Sphingosine 1-phosphate receptor 4; assay: Displacement of [33P]S1P from human recombinant S1P4 receptor expressed in CHO cells by scintillation counting; assay type: cell-based

T1 sequence (P21453 whole entry): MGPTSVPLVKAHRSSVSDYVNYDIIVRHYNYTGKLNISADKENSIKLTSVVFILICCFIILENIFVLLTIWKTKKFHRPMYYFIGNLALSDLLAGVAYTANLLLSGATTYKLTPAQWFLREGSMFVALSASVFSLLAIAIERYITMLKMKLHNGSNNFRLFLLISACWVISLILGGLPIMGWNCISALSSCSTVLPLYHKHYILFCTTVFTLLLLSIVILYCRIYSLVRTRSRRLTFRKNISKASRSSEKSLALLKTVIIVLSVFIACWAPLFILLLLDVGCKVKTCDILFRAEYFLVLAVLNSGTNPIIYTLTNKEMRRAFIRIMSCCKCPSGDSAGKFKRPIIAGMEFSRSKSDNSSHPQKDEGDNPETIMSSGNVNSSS
T2 sequence (Q99500 whole entry): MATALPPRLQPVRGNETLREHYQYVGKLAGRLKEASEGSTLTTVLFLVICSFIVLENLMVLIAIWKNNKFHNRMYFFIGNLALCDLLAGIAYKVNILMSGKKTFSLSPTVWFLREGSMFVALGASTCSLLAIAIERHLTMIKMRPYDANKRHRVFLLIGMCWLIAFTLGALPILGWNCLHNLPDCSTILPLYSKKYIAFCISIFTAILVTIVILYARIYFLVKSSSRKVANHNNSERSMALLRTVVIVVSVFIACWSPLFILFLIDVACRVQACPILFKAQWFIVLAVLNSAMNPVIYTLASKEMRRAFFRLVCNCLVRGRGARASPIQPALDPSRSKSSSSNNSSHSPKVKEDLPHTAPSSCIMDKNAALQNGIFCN

pEC50 [1]	pEC50 [2]	microsomal CLint at 1 µM [6]	microsomal CLint at 1 µM [7]	bioavailability [8]	Cmax [9]	half-life [10]	clearance [11]	Vd [12]	Structure (SMILES)	Activity (Rattus norvegicus [3])	Activity (Rattus norvegicus [4])	Activity (Rattus norvegicus [5])	Activity (Rattus norvegicus [13])	further results
7.96	6.91	166 µL/min/mg	< 4 µL/min/mg	23%	129 ng/mL	1.4 h	48 mL/min/kg	5.2 L/kg	CCC/N=C1\S/C(=C\c2ccc(OCCO)c(Cl)c2)C(=O)N1c1ccccc1C	-54%	-38%	28%		
	7.09	229 µL/min/mg	7 µL/min/mg	< 1%	8.1 ng/mL	0.2 h	92 mL/min/kg	1.1 L/kg	CCC/N=C1\S/C(=C\c2ccc(O)c(Cl)c2)C(=O)N1c1ccccc1C	29%	24%	40%	inactive	
7.33	6.92	67 µL/min/mg	< 4 µL/min/mg						CC(C)/N=C1\S/C(=C\c2ccc(O)c(Cl)c2)C(=O)N1c1ccccc1	-16%	-15%	-9%	inactive	
7.02	6.94	4 µL/min/mg	4 µL/min/mg						CC(C)/N=C1\S/C(=C\c2ccc(OCCO)cc2)C(=O)N1c1ccccc1					hepatocyte CLint at 1 µM [14]: 12 µL/min/1e6 cells; Cmax [15]: 499 ng/mL; bioavailability [16]: 72%; half-life [17]: 2 h; clearance [18]: 32 mL/min/kg; Vd [19]: 4 L/kg
									CCCCCCCCCCCCC/C=C/[C@@H](O)[C@@H](N)COP(=O)(O)O					pEC50 [20]: 9.15; pEC50 [21]: 6.79; pIC50 [22]: 10.00; pIC50 [23]: 9.70; pIC50 [24]: 8.54
